From ChEMBL document CHEMBL3120161, “Antimycobacterial activity of nitrogen heterocycles derivatives: bipyridine derivatives. Part III” (Eur J Med Chem, 2014)
≈ marks a conversion by molar mass, not a printed value.

What was measured:
[1] = tested on: Mycobacterium tuberculosis; test: Antimycobacterial activity against Mycobacterium tuberculosis H37Rv ATCC 27294 at 0.16 to 0.31 ug/ml after 7 days by microplate Alamar blue assay relative to control; format: functional
How it was run: (§1)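 Cycle 1 HTS MABA: M. tuberculosis H37Rv ATCC 27294 in 7H12 broth, 384-well, final 1% DMSO. Ten twofold dilutions, typically 100 to 0.195 µg/mL. Amikacin controls at 0.17 and 3.20 µM; the high level serves as background for percent inhibition. 7 days at 37 °C, ~95% humidity. Fluorescence read at 535 nm excitation / 590 nm emission.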

[2] = tested on: Mycobacterium tuberculosis; test: Antimycobacterial activity against Mycobacterium tuberculosis H37Rv ATCC 27294 at 1.25 to 5 ug/ml after 7 days by microplate Alamar blue assay relative to control; format: functional; how it was run: as §1
[3] = tested on: Mycobacterium tuberculosis; test: Antimycobacterial activity against Mycobacterium tuberculosis H37Rv ATCC 27294 at 0.08 ug/ml after 7 days by microplate Alamar blue assay relative to control; format: functional; conditions: H37Rv ATCC 27294, 168 h
[4] = tested on: Mycobacterium tuberculosis; test: Antimycobacterial activity against Mycobacterium tuberculosis H37Rv ATCC 27294 after 7 days by microplate Alamar blue assay; format: functional, organism-based; conditions: H37Rv ATCC 27294, 168 h; how it was run: as §1
[5] = tested on: Mycobacterium tuberculosis; test: Antimycobacterial activity against Mycobacterium tuberculosis H37Rv ATCC 27294 at 0.63 ug/ml after 7 days by microplate Alamar blue assay relative to control; format: functional; conditions: H37Rv ATCC 27294, 168 h; how it was run: as §1
[6] = tested on: Mycobacterium tuberculosis; test: Antimycobacterial activity against Mycobacterium tuberculosis H37Rv ATCC 27294 after 7 days by broth microdilution assay; format: functional; conditions: H37Rv ATCC 27294, 168 h; how it was run: as §1
[7] = tested on: Mycobacterium tuberculosis; test: Antimycobacterial activity against Mycobacterium tuberculosis H37Rv ATCC 27294 at 25 ug/ml after 7 days by microplate Alamar blue assay relative to control; format: functional; conditions: H37Rv ATCC 27294, 168 h; how it was run: as §1
[8] = tested on: Mycobacterium tuberculosis; test: Antimycobacterial activity against Mycobacterium tuberculosis H37Rv ATCC 27294 at 50 ug/ml after 7 days by microplate Alamar blue assay relative to control; format: functional; conditions: H37Rv ATCC 27294, 168 h; how it was run: as §1
[9] = tested on: Mycobacterium tuberculosis; test: Antimycobacterial activity against Mycobacterium tuberculosis H37Rv ATCC 27294 at 12.5 ug/ml after 7 days by microplate Alamar blue assay relative to control; format: functional; conditions: H37Rv ATCC 27294, 168 h; how it was run: as §1
[10] = tested on: Mycobacterium tuberculosis; test: Antimycobacterial activity against Mycobacterium tuberculosis H37Rv ATCC 27294 at 100 ug/ml after 7 days by microplate Alamar blue assay relative to control; format: functional; conditions: H37Rv ATCC 27294, 168 h; how it was run: as §1
[11] = tested on: Mycobacterium tuberculosis; test: Antimycobacterial activity against Mycobacterium tuberculosis H37Rv ATCC 27294 at 3.13 ug/ml after 7 days by microplate Alamar blue assay relative to control; format: functional; conditions: H37Rv ATCC 27294, 168 h; how it was run: as §1
[12] = tested on: Mycobacterium tuberculosis; test: Antimycobacterial activity against Mycobacterium tuberculosis H37Rv ATCC 27294 at 1.56 ug/ml after 7 days by microplate Alamar blue assay relative to control; format: functional; conditions: H37Rv ATCC 27294, 168 h; how it was run: as §1
[13] = tested on: Mycobacterium tuberculosis; test: Antimycobacterial activity against Mycobacterium tuberculosis H37Rv ATCC 27294 at 6.5 ug/ml after 7 days by microplate Alamar blue assay relative to control; format: functional; conditions: H37Rv ATCC 27294, 168 h; how it was run: as §1

Row | Compound | inhibition (INH) [1] | inhibition (INH) [2] | inhibition at 0.08 µg/mL [3] | IC50 [4] | IC90 [4] | inhibition at 0.63 µg/mL [5] | MIC90 [6] | inhibition at 25 µg/mL [7] | inhibition at 50 µg/mL [8] | inhibition at 12.5 µg/mL [9] | inhibition at 100 µg/mL [10] | inhibition at 3.13 µg/mL [11] | inhibition at 1.56 µg/mL [12] | inhibition at 6.5 µg/mL [13]
1 | NCC[C@H](O)C(=O)N[C@@H]1C[C@H](N)[C@@H](O[C@H]2O[C@H](CN)[C@@H](O)[C@H](O)[C@H]2O)[C@H](O)[C@H]1O[C@H]1O[C@H](CO)[C@@H](O)[C@H](N)[C@H]1O [AMIKACIN] | 96% | 98% | 79.8% | 0.07 µg/mL (≈ 0.12 µM) | 0.08 µg/mL (≈ 0.137 µM) | 97.3% | 0.16 µM (≈ 0.0937 µg/mL) | – | – | – | – | – | – | –
2 | N[C@@H]1CONC1=O [CYCLOSERINE] | – | – | – | 12.5 µg/mL (≈ 122 µM) | 13.5 µg/mL (≈ 132 µM) | – | 25 µM (≈ 2.55 µg/mL) | 93.9% | 96.3% | 51% | 97.7% | – | – | –
3 | CCOC(=O)c1cc(C(=O)c2ccccc2)n2ccc(-c3ccncc3)cc12 | – | – | – | > 100 µg/mL | > 100 µg/mL | – | > 100 µM | – | – | – | -8.6% | 3.9% | 3% | 0.2%
4 | CCc1nc(N)nc(N)c1-c1ccc(Cl)cc1 [PYRIMETHAMINE] | – | – | – | 37.4 µg/mL (≈ 150 µM) | 75 µg/mL (≈ 301 µM) | – | 100 µM (≈ 24.9 µg/mL) | 26.7% | 69.7% | – | 95.6% | – | – | –
5 | CCOC(=O)c1cc(C(N)=O)n2ccc(-c3ccncc3)cc12 | – | – | – | > 100 µg/mL | > 100 µg/mL | – | > 100 µM | – | 2% | 4% | -17% | – | 2.8% | –
